AHR activator = activates the human aryl hydrocarbon receptor; P35869; activation, % at 5 µM; AHR-responsive luciferase reporter cells, luminescence; 320,000 compounds, 2.5% hits; in the data active = activation above about 47%;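 note: 0% = vehicle wells and 100% = reference agonist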
CTSL1 counter-1 = counter-screen for PFM18AAP inhibitors: inhibitors of F. hepatica cathepsin L1 | recombinant F. hepatica cathepsin L1, Z-Leu-Arg-MCA fluorescence | inhibition, % at 5.96 µM | 300,000 compounds, 0.49% hits | AID 1906;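 active = inhibition above the mean of all tested compounds plus 3 SD, set per screening campaign, cut at about 17% in these data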;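 note: 0% = plate median of test compound wells and 100% = 1 µM Z-Phe-Ala-diazomethylketone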
GAA850 FXN act = activators of GAA850 frataxin (FXN) promoter. HEK293 lucGAA850 FXN promoter luciferase reporter, 24 h; percent of 10 µM SAHA response. activation, % at 6 µM. 360,000 compounds, 0.56% hits;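 active = activation above the average of all compounds screened plus 3 SD, cutoff fixed separately per campaign, cut at about 7.5% in these data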;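 note: 0% = DMSO wells and 100% = 10 µM SAHA wells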
HDAC3 inhib = blocks human histone deacetylase 3 | O15379 | recombinant HDAC3, fluorogenic peptide/trypsin coupled, fluorescence | inhibition, % at 8.3 µM | 320,000 compounds, 0.15% hits | AID 2718; in the data active = inhibition above about 26%, passing the limit was not always enough
SENP1 inh = blocks the human SENP1 SUMO protease catalytic domain; Q9P0U3; 360,000 compounds, 0.21% hits; recombinant SENP1 catalytic domain, CyPet-SUMO1-YPet FRET cleavage; inhibition, % at 10 µM;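 active = inhibition at least 30% at 10 µM, raw YFP signal under a set limit, fluorescence ratio 0.5 to 1.5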;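 note: 0% = enzyme with DMSO and 100% = no enzyme wells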
Target sequence (Q9P0U3 419-644 limits assumed): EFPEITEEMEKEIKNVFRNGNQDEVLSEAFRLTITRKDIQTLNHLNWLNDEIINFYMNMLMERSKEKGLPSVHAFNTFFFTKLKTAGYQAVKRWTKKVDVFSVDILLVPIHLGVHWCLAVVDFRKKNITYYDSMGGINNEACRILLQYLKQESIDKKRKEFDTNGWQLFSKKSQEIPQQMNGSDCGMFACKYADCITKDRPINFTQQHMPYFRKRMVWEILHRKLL
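System: Recombinant human SENP1 catalytic domain, His6-tagged | Incubation: Enzyme reaction for 50 min at room temperature, dark | Medium: Tris pH 8 with BME, BSA, NP40 and catalase | Also added: 25 nM SUMO1 FRET substrate | Compound: 10 µM single point, 0.5% DMSO | Measured by: FRET fluorescence in CFP and YFP emission channels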
PfM18AAP inh-1 = blocks P. falciparum M18 aspartyl aminopeptidase | recombinant PfM18AAP, H-Glu-NHMec fluorogenic cleavage | inhibition, % at 7.35 µM | 290,000 compounds, 1.2% hits;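 active = inhibition above the campaign mean inhibition over all tested compounds plus 3 SD, cut at about 28% in these data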;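 note: 0% = plate median of test compound wells and 100% = 2 mM ZnCl2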
PfM18AAP inh-2 = PfM18AAP inhibition, confirmation; shares compounds with PfM18AAP inh-1; recombinant PfM18AAP, H-Glu-NHMec fluorogenic cleavage; inhibition, % at 7.35 µM; 2,400 compounds, 28% hits;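 active = mean inhibition over replicate wells above the hit cutoff set for the earlier primary screen, cut at about 29% in these data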;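 note: 0% = median of test compound wells and 100% = 2 mM ZnCl2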
CTSL1 counter-2 = Cathepsin L (human) inhibition, confirmation | shares compounds with PfM18AAP inh-1 | purified cathepsin L1, Z-Leu-Arg-MCA fluorescence | inhibition, % at 5.96 µM | 2,400 tested, under 10 active | AID 2178;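 active = average inhibition across replicates above the hit cutoff set in the earlier primary screen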;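 note: 0% = median of test compound wells and 100% = Z-Phe-Ala-diazomethylketone 1 µM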
Target sequence (P07711 whole entry, looked up): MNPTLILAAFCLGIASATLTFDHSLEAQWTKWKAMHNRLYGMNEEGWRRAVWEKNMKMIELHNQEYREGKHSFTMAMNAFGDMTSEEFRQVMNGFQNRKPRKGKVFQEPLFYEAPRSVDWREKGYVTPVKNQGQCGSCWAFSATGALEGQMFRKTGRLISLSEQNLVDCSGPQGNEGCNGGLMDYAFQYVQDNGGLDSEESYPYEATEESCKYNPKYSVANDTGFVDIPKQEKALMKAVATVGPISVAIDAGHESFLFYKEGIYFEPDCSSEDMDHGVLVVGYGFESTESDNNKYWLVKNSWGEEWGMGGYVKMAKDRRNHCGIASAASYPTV
Active calls of the source: *; nt = no result shown; ! = not confirmed by another sample. Hits are enriched below; roughly 4.2% of the tested compounds scored in any of these assays.

SMILES	AHR activator	CTSL1 counter-1	GAA850 FXN act	HDAC3 inhib	SENP1 inh	PfM18AAP inh-1	PfM18AAP inh-2	CTSL1 counter-2
C[C@H](CO)N1C[C@H](C)[C@@H](CN(C)C(=O)Nc2ccccc2)Oc2ncc(-c3ccc(C#N)cc3)cc2C1=O	nt	nt	-4	nt	2	nt	nt	nt
CC1=C(C(=O)N2CCOCC2)CC(CC(=O)NC2CCCC2)C(=O)N1CCCN1CCCC1=O (centres undefined)	nt	nt	-1	nt	-1	nt	nt	nt
CN(C)c1ccc(/C=N\NC(=O)CC#N)cc1	26	8	1	-4	-7	50*	-34	3
c1ccc(-c2csc(Nc3cccnc3)n2)cc1	31	1	5	-1	1	5	nt	nt
O=C(Nn1cnnc1)c1ccc(OC(F)(F)C(F)C(F)(F)F)cc1 (centres undefined)	-1	-3	0	-2	1	38*	5	-6
COc1cccc(C(=O)N/N=C/c2ccc(OC3CSC3)cc2)c1	1	1	2	7	1	-9	nt	nt
O=C(NC1CCCCC1)C(c1ccc(O)c(O)c1)N(C(=O)Cn1nnc2ccccc21)c1cccc(O)c1 (centres undefined)	0	0	0	2	0	86*	83*	-2
Cc1cc(N/N=C/c2ccc(O)cc2O)nc(-c2ccccc2O)n1	12	4	-2	-13	3	52*	54*	-1
O=C(Nn1cnnc1)c1cc(-c2cccc(Br)c2)nc2ccccc12	15	-1	0	5	-33	61*	57*	2
CCOC(=O)c1ccc(N=Nc2c(C)[nH]n(-c3ccccc3)c2=O)cc1	3	-4	1	0	3	-8	nt	nt
O=C(N/N=C/c1ccc(O)c(O)c1)c1cccc(S(=O)(=O)N2CCCCC2)c1	2	-6	0	7	-1	56*	51*	0
COc1ccc2c(c1)c1nc3ccccc3nc1n2CCCN1C(=O)c2ccccc2C1=O	4	-2	2	3	87	-4	nt	nt
CC(CNS(=O)(=O)c1ccc2c(c1)CC(=O)N2C)c1ccccc1 (centres undefined)	1	4	0	1	0	-18	nt	nt
CCOC(=O)N1CCN(C(=O)CSCC(=O)Nc2nc(-c3ccc(C)cc3)cs2)CC1	5	-2	1	10	3	-7	nt	nt
COc1ncnc2c1ncn2CCCN(C)CCc1ccccn1	nt	nt	1	nt	4	nt	nt	nt
O=C(Nc1ccncc1)Nc1ccc(F)c(Cl)c1	11	-1	1	0	0	-11	nt	nt
Cc1cccc(NC(=S)NCc2ccco2)n1	17	6	2	2	2	38*	-35	1
COC(=O)c1ccc(CC2(C)C(=O)Nc3ccc(-c4cccc(C(F)(F)F)c4)cc32)o1 (centres undefined)	nt	nt	7	nt	-2	nt	nt	nt
C[C@@H]1O[C@@H](Oc2c(-c3cc(O)c(O)c(O)c3)oc3cc(O)cc(O)c3c2=O)[C@H](O)[C@H](O)[C@H]1O	3	-7	-1	1	11	46*	11	-1
COc1cc(/C=C2/C(=O)N(c3ccc(C(=O)O)cc3)N=C2C)cc(OC)c1O	nt	nt	0	7	3	50*	29*	-2
NS(=O)(=O)c1ccc(NC(=S)NC2CCCC2)cc1	3	-2	1	7	1	46*	7	-4
CCOC(=O)c1c(NC(=O)CSc2ncn[nH]2)sc(C)c1C	-2	-2	0	12	2	48*	0	1
CC(=O)Oc1cc(O)c2c(c1)OC(c1ccc(OC(C)=O)c(OC(C)=O)c1)C(OC(C)=O)C2=O (centres undefined)	0	-18	0	4	2	54*	31*	-21
COC(=O)c1ccc(CN2C(=O)NC3(CCC(C)CC3)C2=O)cc1 (centres undefined)	-1	0	6	-21	2	-14	nt	nt
CCc1nnc(N/N=C/c2c(Cl)cccc2Cl)n1N	0	1	2	-7	3	56*	-40	2
SMILES	AHR activator	CTSL1 counter-1	GAA850 FXN act	HDAC3 inhib	SENP1 inh	PfM18AAP inh-1	PfM18AAP inh-2	CTSL1 counter-2
COc1ccc(C(=O)Nc2nnc(Cc3ccc(OC)c(OC)c3)s2)c(OC)c1	-3	2	3	7	1	-5	nt	nt
Cc1cccc(NC(=S)NNC(=O)c2cccc([N+](=O)[O-])c2)c1	0	2	1	0	2	5	nt	nt
Nc1ccc(C(=O)O)c(O)c1	24	-3	-2	0	-1	33*!	-23	-1
Cc1cc(NS(=O)(=O)c2ccccc2)cc(Cl)c1O	44	1	2	7	1	67*	-56	-5
COc1ccc(CC(=O)Nc2nc(-c3ccc(OC)c(OC)c3)cs2)cc1OC	-6	-2	-6	0	2	2	nt	nt
CCCOc1ccc(-c2nc(-c3ccc([N+](=O)[O-])cc3)cs2)cc1	2	3	1	nt	4	-6	nt	nt
Cc1nn(C)c(Sc2ccccc2N)c1[N+](=O)[O-]	18	-6	3	4	1	39*	-13	0
Cc1cccc(N/N=C/c2ccc(O)c(O)c2O)c1	15	-4	2	5	-1	36*	17	2
COc1cccc(NC(=O)c2sc3nc(N4CCOCC4)c4c(c3c2N)CCCC4)c1	-3	1	5	-6	-73	50*	2	-18
COc1ccc(CN2CC(C(=O)NCCCN3CCCCC3)CC2=O)cc1 (centres undefined)	0	-4	0	-9	3	-6	nt	nt
Cc1ccc(Cn2c(SCCN3CCCCC3)nc3c2c(=O)[nH]c(=O)n3C)cc1	1	3	0	nt	1	38*	0	4
Cc1nn(CC(=O)N2CCOCC2)c(=O)c2nn(-c3ccccc3)c(C)c12	1	4	-1	-7	-1	-19	nt	nt
CCCCNC(=O)C1CC(=O)N(CCc2ccccc2)C1 (centres undefined)	-2	-3	0	3	0	-12	nt	nt
O=C(NC1CCCCCCC1)c1ccccc1O	8	1	4	-4	-2	5	nt	nt
CC(=O)Nc1ccc2c(c1)OCO2	1	3	2	-1	0	4	nt	nt
O=C(C1=C[C@H](c2ccc3c(c2)OCO3)C[C@H](OCc2ccc(CO)cc2)O1)N1CCCCCCC1	2	-5	1	11	0	33*	-22	2
O=C(CN1C(=O)C(=O)N(Cc2ccccc2)C1=O)Nc1cc(Cl)cc(Cl)c1	8	1	2	nt	2	-15	nt	nt
Cc1cc(O)c(Oc2cc(C)cc(O)c2O)c(O)c1	18	-2	5	1	-2	50*	36*	-3
Cn1c(C(=O)N[C@@H](C(=O)O)c2ccccc2)cc2cc(F)ccc21	20	0	0	-9	2	1	nt	nt
Cc1cc(C(F)(F)F)cc(NNC(=O)NC(=O)c2ccc(Cl)cc2)n1	1	5	3	1	2	2	nt	nt
CC(=O)C1=CCC(c2ccccc2)N(S(=O)(=O)c2cccc(C)c2)C1 (centres undefined)	nt	nt	nt	nt	0	nt	nt	nt
N#C/C(=C\c1coc2ccc(O)cc2c1=O)C(=O)Nc1nc2ccccc2s1	29	2	2	-4	-34	51*	-15	-3
COc1ccc(C(=O)C=Cc2ccc3c(c2)OCO3)cc1OC	nt	nt	2	nt	-30	nt	nt	nt
C[C@H](NC(=O)c1cc2cc(Cl)ccc2n1C)C(=O)N1CCC(C(=O)O)CC1	nt	nt	1	-2	3	0	nt	nt
